Assay [1] concerns MCF7. The assay is described as follows: Cytotoxicity against human MCF7 cells assessed as reduction in cell growth incubated for 72 hrs by MTT assay. It counts as functional, cell-based. Conditions: MCF7, 72 h. The procedure, abridged: (§1)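 Cells grown in DMEM with 10% FBS and penicillin-streptomycin at 37 °C, 5% CO2, seeded at 3000 cells/well and attached overnight. Screening series given at 1, 3, 10, 100 μM; follow-up agent at 100 nM–3 μM; both 72 h, with 0.1% DMSO vehicle. MTT (5 mg/mL stock) added for 3 h at 37 °C, formazan dissolved in DMSO, absorbance read at 570 nm. Viability expressed as % of DMSO-treated wells from replicates.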

Assay [2] has as its system A-431. The assay can be described thus: Cytotoxicity against human A431 cells assessed as reduction in cell growth incubated for 72 hrs by MTT assay. It counts as functional, cell-based. The conditions noted are these: A-431, 72 h. The procedure, abridged: as §1
On the technique in general: Tetrazolium assays rely on reduction of a dye to a coloured formazan, in cell work by metabolically active cells.

In assay [3] the test system is A-375. The assay can be described thus: Cytotoxicity against human A375 cells assessed as reduction in cell growth incubated for 72 hrs by MTT assay. It counts as functional, cell-based. The conditions noted are these: A-375, 72 h. The procedure, abridged: as §1
Assay [4] relates to HeLa. The assay is described as follows: Cytotoxicity against human HeLa cells assessed as reduction in cell growth incubated for 72 hrs by MTT assay. Type of assay: functional, cell-based. The procedure, abridged:
as §1

Assay [5] has as its system A-375. The assay can be described thus: Cytotoxicity against human A375 cells assessed as reduction in cell growth at 1 uM incubated for 72 hrs by MTT assay relative to control. Type of assay: functional. The conditions noted are these: A-375, 72 h, read-out: GI. The procedure, abridged: as §1
For assay [6], the system named is A-375. The assay is described as follows: Cytotoxicity against human A375 cells assessed as reduction in cell growth at 3 uM incubated for 72 hrs by MTT assay relative to control. Type of assay: functional. The conditions noted are these: A-375, 72 h, read-out: GI. The procedure, abridged:
as §1

For assay [7], the system named is A-375. The assay is described as follows: Cytotoxicity against human A375 cells assessed as reduction in cell growth at 10 uM incubated for 72 hrs by MTT assay relative to control. It counts as functional. Conditions: A-375, 72 h, read-out: GI. The procedure, abridged:
as §1

In assay [8] the test system is A-375. The assay can be described thus: Cytotoxicity against human A375 cells assessed as reduction in cell growth at 30 uM incubated for 72 hrs by MTT assay relative to control. It counts as functional. The conditions noted are these: A-375, 72 h, read-out: GI.
In assay [9] the test system is A-375. The assay can be described thus: Cytotoxicity against human A375 cells assessed as reduction in cell growth at 100 uM incubated for 72 hrs by MTT assay relative to control. It counts as functional. Conditions: A-375, 72 h, read-out: GI. The procedure, abridged:
as §1

Assay [10] deals with A-431. The assay is described as follows: Cytotoxicity against human A431 cells assessed as reduction in cell growth at 1 uM incubated for 72 hrs by MTT assay relative to control. Type of assay: functional. The conditions noted are these: A-431, 72 h, read-out: GI. The procedure, abridged: as §1
Assay [11] has as its system A-431. The assay is described as follows: Cytotoxicity against human A431 cells assessed as reduction in cell growth at 3 uM incubated for 72 hrs by MTT assay relative to control. It counts as functional. Conditions: A-431, 72 h, read-out: GI. The procedure, abridged:
as §1

For assay [12], the system named is A-431. The assay is described as follows: Cytotoxicity against human A431 cells assessed as reduction in cell growth at 10 uM incubated for 72 hrs by MTT assay relative to control. It counts as functional. Conditions: A-431, 72 h, read-out: GI. In outline: as §1
In assay [13] the test system is A-431. The assay is described as follows: Cytotoxicity against human A431 cells assessed as reduction in cell growth at 30 uM incubated for 72 hrs by MTT assay relative to control. It counts as functional. The conditions noted are these: A-431, 72 h, read-out: GI.
For assay [14], the system named is A-431. The assay is described as follows: Cytotoxicity against human A431 cells assessed as reduction in cell growth at 100 uM incubated for 72 hrs by MTT assay relative to control. Type of assay: functional. Conditions: A-431, 72 h, read-out: GI. In outline:
as §1

Assay [15] concerns HeLa. The assay can be described thus: Cytotoxicity against human HeLa cells assessed as reduction in cell growth at 1 uM incubated for 72 hrs by MTT assay relative to control. The conditions noted are these: read-out: GI. Type of assay: functional. In outline:
as §1

In assay [16] the test system is HeLa. The assay is described as follows: Cytotoxicity against human HeLa cells assessed as reduction in cell growth at 3 uM incubated for 72 hrs by MTT assay relative to control. It counts as functional. The conditions noted are these: read-out: GI. The procedure, abridged: as §1
For assay [17], the system named is HeLa. The assay is described as follows: Cytotoxicity against human HeLa cells assessed as reduction in cell growth at 10 uM incubated for 72 hrs by MTT assay relative to control. It counts as functional. The conditions noted are these: read-out: GI. In outline: as §1
For assay [18], the system named is HeLa. The assay is described as follows: Cytotoxicity against human HeLa cells assessed as reduction in cell growth at 30 uM incubated for 72 hrs by MTT assay relative to control. Type of assay: functional. The conditions noted are these: read-out: GI.
The test system of assay [19] is HeLa. The assay can be described thus: Cytotoxicity against human HeLa cells assessed as reduction in cell growth at 100 uM incubated for 72 hrs by MTT assay relative to control. Type of assay: functional. The conditions noted are these: read-out: GI. In outline:
as §1

For assay [20], the system named is MCF7. The assay is described as follows: Cytotoxicity against human MCF7 cells assessed as reduction in cell growth at 1 uM incubated for 72 hrs by MTT assay relative to control. Type of assay: functional. Conditions: MCF7, 72 h, read-out: GI. In outline: as §1
Assay [21] concerns MCF7. The assay can be described thus: Cytotoxicity against human MCF7 cells assessed as reduction in cell growth at 3 uM incubated for 72 hrs by MTT assay relative to control. It counts as functional. The conditions noted are these: MCF7, 72 h, read-out: GI. In outline: as §1
Assay [22] concerns MCF7. The assay is described as follows: Cytotoxicity against human MCF7 cells assessed as reduction in cell growth at 10 uM incubated for 72 hrs by MTT assay relative to control. Type of assay: functional. The conditions noted are these: MCF7, 72 h, read-out: GI. In outline: as §1
Assay [23] relates to MCF7. The assay can be described thus: Cytotoxicity against human MCF7 cells assessed as reduction in cell growth at 30 uM incubated for 72 hrs by MTT assay relative to control. The conditions noted are these: MCF7, 72 h, read-out: GI. Type of assay: functional.
Assay [24] deals with MCF7. The assay can be described thus: Cytotoxicity against human MCF7 cells assessed as reduction in cell growth at 100 uM incubated for 72 hrs by MTT assay relative to control. The conditions noted are these: MCF7, 72 h, read-out: GI. It counts as functional. In outline:
as §1

SMILES strings stand for the structures. Some results are limits rather than exact numbers.

The source of these data is ChEMBL document CHEMBL4387724, “2-Pyridineformamide N(4)-ring incorporated thiosemicarbazones inhibit MCF-7 cells by inhibiting JNK pathway” (Bioorg Med Chem Lett, 2019).

The IC50 is the concentration needed to halve the response being measured.

As for `Cc1cccc(/C(N)=N/NC(=S)N2CCOCC2)n1`, the half-inhibitory concentration (IC50) in assay [1] is 21.5 µM; in [2], 4.3 µM; in assay [3], 14 µM; in [4] it was 2.2 µM. For the same compound, the inhibition of growth at 1 µM was found to be 30.2% in [5], 47.2% in [10], 25.7% in [15] and 11.7% in assay [20]. The inhibition of growth at 3 µM in assay [6] came out at 34.7%; in [11] it was 45.8%; in assay [16], 65.7%; in assay [21] it was 21.6%. The inhibition of growth at 10 µM turned out to be 43.6% in [7], 68.1% in [12], 85.4% in [17] and 39.1% in assay [22]. The inhibition of growth at 30 µM in [8] turned out to be 74.3%; in [13], 80%; in assay [18], 86.9%; in assay [23] it was 57.8%. Further, the inhibition of growth at 100 µM in assay [9] worked out at 83.8%; in [14], 84.8%; in assay [19] it was 82.4%; in assay [24], 74.7%.

`Cc1cccc(/C(N)=N/NC(=S)N2CCN(c3ccccn3)CC2)n1`: the IC50 was more than 100 µM in assay [1], 19.6 µM in assay [2], 0.85 µM in [3] and 0.9 µM in assay [4]. For the same compound, the inhibition of growth at 1 µM in assay [5] worked out at 58.4%; in assay [10] it was 9.2%; in assay [15], 51.8%; in assay [20] it was 8.5%. Besides, the inhibition of growth at 3 µM amounted to 61.8% in assay [6], 34.3% in assay [11], 72.7% in assay [16] and 27.1% in assay [21]. Moreover, the inhibition of growth at 10 µM in [7] amounted to 63.3%; in [12], 43%; in assay [17] it was 72.8%; in assay [22], 20.8%. Further, the inhibition of growth at 30 µM in [8] came out at 74.8%; in [13], 57.4%; in assay [18], 86.3%; in assay [23], 36%. In addition, the inhibition of growth at 100 µM turned out to be 83.8% in assay [9], 78.9% in assay [14], 86.3% in assay [19] and 49.8% in assay [24].

As to `Cc1ccnc(/C(N)=N/NC(=S)N2CCOCC2)c1`, the half-inhibitory concentration (IC50) was more than 100 µM in [1], 6.8 µM in [2], 1.6 µM in [3] and 38.5 µM in assay [4]. Also, the inhibition of growth at 1 µM was 43.2% in assay [5], 33.6% in assay [10], 39.1% in assay [15] and 1.22% in [20]. In addition, the inhibition of growth at 3 µM in assay [6] was determined as 66.6%; in [11], 35.5%; in assay [16], 44.7%; in assay [21] it was 5.07%. Also, the inhibition of growth at 10 µM in assay [7] came to 86%; in assay [12] it was 62%; in assay [17], 49.1%; in assay [22], 6.86%. Besides, the inhibition of growth at 30 µM was 87.4% in assay [8], 74.6% in [13], 45.2% in [18] and 8.16% in [23]. The inhibition of growth at 100 µM in assay [9] was 90.6%; in [14] it was 82.8%; in [19], 82.7%; in assay [24] it was 12.8%.
